Measured values pooled from the literature.
Protocols differ between the studies behind these lines.
Cell line: DU-145
Read-out: cell growth or viability

| Compound | assay | setting | GI50 |
| --- | --- | --- | --- |
| CC(=O)O[C@H]1C(=O)[C@@]2(C)[C@H]([C@H](OC(=O)c3ccccc3)[C@]3(O)C[C@H](OC(=O)[C@H](O)[C@@H](NC(=O)c4ccccc4)c4ccccc4)C(C)=C1C3(C)C)[C@]1(OC(C)=O)CO[C@@H]1C[C@@H]2O | WST-1 | 96 h | 0.004 µM |
| COc1ccc(C(=O)/C=C/c2cc3c(cc2Br)OCO3)cc1S(N)(=O)=O | SRB | 48 h | 3.7 µM |
| COc1cc2c(cc1O)CCN(Cc1cccc(NS(C)(=O)=O)c1)C2 | WST-1 | 96 h | > 100 µM |
| S=C([S][Au-][P+](CCCCCC[P+]([Au-][S]C(=S)n1cccn1)(c1ccccc1)c1ccccc1)(c1ccccc1)c1ccccc1)n1cccn1 |  |  | 1.31 µM |
| COc1ccc(C(=O)/C=C/c2cccc3ccccc23)cc1S(N)(=O)=O | SRB | 48 h | 2.8 µM |
| COc1cc2c(cc1O)CCN(Cc1cc(Cl)c(OC)c(OC)c1)C2 | WST-1 | 96 h | 0.9 µM |
| COc1cc2c(cc1O)CCN(S(=O)(=O)c1ccccc1OC)C2 | WST-1 | 96 h | > 100 µM |
| COc1ccc(C(=O)/C=C/c2cccnc2)cc1S(N)(=O)=O | SRB | 48 h | 11.2 µM |
| COc1cccc(C(=O)N2CCc3cc(O)c(OC)cc3C2)c1 | WST-1 | 96 h | 31.3 µM |
| COc1ccc(C(=O)/C=C/c2c(F)cccc2Cl)cc1S(N)(=O)=O | SRB | 48 h | 3.3 µM |
| CCOc1cc(CN2CCc3cc(O)c(OC)cc3C2)cc(OCC)c1OCC | WST-1 | 96 h | > 100 µM |
| COc1cc2c(cc1OS(N)(=O)=O)CCN(Cc1ccc(OC)c(OC)c1OC)C2 | WST-1 | 96 h | 17 µM |
| COc1cc(-c2ccc(-c3ccc(C(=N)N)nc3)s2)cc(OC)c1OC |  |  | 3.45 µM |
| COc1cccc(Oc2ccccc2NC(=O)CNC(=O)c2cccc3ccccc23)c1 | SRB | 48 h | 0.708 µM |
| COc1cc2c(cc1O)CCN(Cc1ccc(OC)c(OC)c1OC)C2 | WST-1 | 96 h | > 100 µM |
| CCOc1c(OC)cc(CN2CCc3cc(O)c(OC)cc3C2)cc1OC | WST-1 | 96 h | 0.3 µM |
| COc1ccc(C(=O)/C=C/c2ccc3ccccc3c2)cc1S(N)(=O)=O | SRB | 48 h | 3.3 µM |
| CCOc1c(OC)cc(CN2CCc3cc(OS(N)(=O)=O)c(OC)cc3C2)cc1OC | WST-1 | 96 h | 0.1 µM |
| COc1ccc(C(=O)/C=C/c2cccc(Cl)c2Cl)cc1S(N)(=O)=O | SRB | 48 h | 2.9 µM |
